The source of these data is ChEMBL document CHEMBL1149490, “SAR of biphenyl carboxamide ligands of the human melanin-concentrating hormone receptor 1 (MCH R1): discovery of antagonist SB-568849” (Bioorg Med Chem Lett, 2006).

Molecules are shown by their SMILES. Values after ≈ are worked out from the molar mass of the structure shown. Active and inactive are the calls of the source. The rule behind the calls is not given here.

The target of series [1] is T1, Melanin-concentrating hormone receptor 1 (Homo sapiens, UniProt Q99705). In words: Displacement of radiolabeled iodo-MCH from human MCHR1 expressed in HEK293 cells. It is filed as cell-based.
Series [2] is described as follows: AUC in Sprague-Dawley rat. In kind it is ADME, organism-based. Particulars: plasma. The gist of the method: (§1)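 Cannulated Sprague-Dawley rats (n ≥ 3), crossover over two study days: iv infusion of buffered compound at 10 mL/kg/h, target 1.0 mg pfb/kg, blood sampled up to 24 h. After ≥2 days recovery, oral gavage of a suspension in aq methylcellulose (1.5 mg pfb/mL, 2 mL/kg), target 3 mg pfb/kg, blood sampled pre-dose and up to 27 h.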

Another series relates to Liver microsomes. In words: Intrinsic clearance in rat liver microsome. It is filed as ADME. Summed up: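 Rat liver microsomes at 0.5 mg/mL protein, starting compound 0.5 µM. Compound loss followed as a concentration-time profile. First-order rate constant K taken from the profile; CLi = K·V, scaled and given in mL/min/g liver.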
Background: Liver microsomes are a subcellular fraction often used to study metabolism.

Series [3] in a line: Ratio of drug level in brain against blood in rat 0.3 mg/kg/hr, iv. It is filed as ADME, organism-based. Set-up: route intravenous. To be noted: read-out: BBR. The gist of the method:
(§2)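 Rats given compound dissolved in 2% (v/v) DMSO in 5% (w/v) aqueous dextrose by constant iv infusion over 12 h, target 0.3 mg free base/kg/h, for steady-state brain:blood measurement. Blood clearance is the initial elimination rate from blood per unit body mass after this iv dosing.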

Series [4] can be described thus: Oral bioavailability in Sprague-Dawley rat. It is filed as ADME, organism-based. To be noted: in vivo. The gist of the method: as §1
A short description of series [5]: Clearance in rat at 0.3 mg/kg/hr, iv. Set-up: route intravenous. It is filed as ADME, organism-based. Particulars: in vivo. The gist of the method:
as §2

The target of series [6] is Melanin-concentrating hormone receptor (Homo sapiens) (UniProt Q969V1+Q99705). In words: Antagonizing effect on MCH-stimulated CRF release in rat hypothalamus. In kind it is functional, tissue-based. To be noted: target entry is the homologue from another species.
Series [7] in a line: Solubility of the compound. It is filed as physicochemical.
In series [8] the target is T2, 5-hydroxytryptamine receptor 2C (Homo sapiens, UniProt P28335).
T2 sequence (P28335 whole entry): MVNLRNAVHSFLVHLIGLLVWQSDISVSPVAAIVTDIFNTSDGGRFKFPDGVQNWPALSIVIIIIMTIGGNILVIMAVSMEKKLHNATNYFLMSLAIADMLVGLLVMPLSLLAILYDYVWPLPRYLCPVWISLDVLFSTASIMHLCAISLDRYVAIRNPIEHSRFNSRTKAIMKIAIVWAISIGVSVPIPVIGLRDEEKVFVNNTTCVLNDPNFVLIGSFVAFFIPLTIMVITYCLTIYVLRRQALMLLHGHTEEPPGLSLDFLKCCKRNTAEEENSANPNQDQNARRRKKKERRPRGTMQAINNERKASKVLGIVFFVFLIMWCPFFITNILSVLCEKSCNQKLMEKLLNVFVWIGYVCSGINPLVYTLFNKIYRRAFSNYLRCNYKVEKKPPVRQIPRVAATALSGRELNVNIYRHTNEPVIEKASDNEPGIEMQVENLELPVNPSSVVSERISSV
Briefly: Binding affinity to 5HT2C receptor.

Series [9] concerns the target T1, Melanin-concentrating hormone receptor 1. Briefly: Antagonist activity at human MCHR1 expressed in HEK293 cells assessed as inhibition of MCH-stimulated calcium mobilization. In kind it is functional, cell-based. The gist of the method:
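Stably transfected HEK293 cells re-seeded on poly-D-lysine and grown 24 h, loaded with fluorescent indicator in assay buffer plus probenecid, washed, then exposed to compound for 30 min. FLIPR readings taken before and after an EC80 concentration of MCH. Apparent pKb fitted to the MCH response with a 4-parameter logistic equation.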
For orientation: Calcium assays in cells follow changes in intracellular calcium, usually with a dye or a luminescent sensor.

A short description of series [10]: Solubility in water. It is filed as physicochemical.
Series [11] can be described thus: Solubility in artificial cerebrospinal fluid. It is filed as physicochemical.

T1 sequence (Q99705 whole entry, the tested form may be a part): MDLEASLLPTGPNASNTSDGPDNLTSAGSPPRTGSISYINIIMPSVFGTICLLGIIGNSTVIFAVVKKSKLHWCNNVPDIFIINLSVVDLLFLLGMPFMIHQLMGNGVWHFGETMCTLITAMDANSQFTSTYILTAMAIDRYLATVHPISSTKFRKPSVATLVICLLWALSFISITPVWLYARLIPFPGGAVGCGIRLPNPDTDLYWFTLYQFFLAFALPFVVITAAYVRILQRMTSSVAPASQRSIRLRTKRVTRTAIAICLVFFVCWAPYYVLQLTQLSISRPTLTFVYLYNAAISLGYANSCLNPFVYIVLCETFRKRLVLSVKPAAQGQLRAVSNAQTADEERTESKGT
Chain of Melanin-concentrating hormone receptor (Homo sapiens) (Q969V1 whole entry, looked up): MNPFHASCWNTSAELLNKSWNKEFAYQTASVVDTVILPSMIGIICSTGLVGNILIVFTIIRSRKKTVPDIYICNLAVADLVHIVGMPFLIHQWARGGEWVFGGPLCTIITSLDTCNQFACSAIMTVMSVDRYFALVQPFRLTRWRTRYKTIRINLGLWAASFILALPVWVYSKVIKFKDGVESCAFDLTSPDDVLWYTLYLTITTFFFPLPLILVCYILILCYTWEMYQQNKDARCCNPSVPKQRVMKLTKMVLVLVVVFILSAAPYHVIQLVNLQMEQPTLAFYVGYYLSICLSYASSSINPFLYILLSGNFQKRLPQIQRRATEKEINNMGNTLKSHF
Chain of Melanin-concentrating hormone receptor (Homo sapiens) (Q99705 whole entry, looked up): as the sequence (Q99705 whole entry, the tested form may be a part) above

For orientation: Ki means a measure of affinity in units of concentration, obtained from inhibition or displacement. A high value points to lower affinity. In series [1], `COc1cc(NS(=O)(=O)c2ccc(-c3ccccc3)cc2)ccc1OCCN1CCCC1` showed a Ki above 10000 nM. `COc1cc(NC(=O)c2ccc(-c3ccccc3)cc2C)ccc1OCCN(C(C)C)C(C)C` showed a Ki in series [1] of 126 nM. For the molecule `COc1cc(NC(=O)c2ccc(-c3ccccc3)c(C)c2)ccc1OCCN(C(C)C)C(C)C`, in [1], the Ki was 158 nM. This Ki and that of the molecule before are within 1.5-fold of each other. The same measure, in the same setting: in the case of `COc1cc(NC(=O)c2ccc(-c3ccccc3)cc2)ccc1OCCN1CCCCC1` it was 39.8 nM. For orientation: AUC means concentration integrated over time. In general, bioavailability refers to the share of a dose that reaches the circulation, judged against a reference dose that is usually intravenous. By clearance is commonly meant a measure of how efficiently the substance is removed, as volume per time. A lower clearance goes with inefficient removal. On to `CCN(CC)CCOc1ccc(N(C)C(=O)c2ccc(-c3ccc(C(F)(F)F)cc3)cc2)cc1OC`, for which the AUC in [2] was 2.37 µM·h. Moreover, in [1], the affinity corresponds to a Ki of 20 nM. The molecule further returned a CL in the series with Liver microsomes of 4 mL/min/g. In addition, in series [3], the Kp turned out to be 1. Also, the bioavailability in [4] was 30%. The clearance in series [5] worked out at 16 mL/min/kg. Further, in series [6], the result was Active. Molecule `COc1cc(NC(=O)c2ccc(-c3ccc(C(F)(F)F)cc3)cc2)ccc1OCCN(C(C)C)C(C)C` had a Ki in [1] of 79.4 nM.

Consider `COc1cc(NC(=O)c2ccc(C(C)(C)C)cc2)ccc1OCCN(C(C)C)C(C)C`, for which the Ki in [1] is above 10000 nM. The same measure, in the same setting: in the case of `Cc1cc(NC(=O)c2ccc(-c3ccccc3)cc2)ccc1OCCN(C(C)C)C(C)C` it was 63.1 nM; in that of `COc1cc(NC(=O)c2cccc(C(=O)c3ccccc3)c2)ccc1OCCN(C(C)C)C(C)C`, above 10000 nM; in that of `COc1cc(NC(=O)c2cccc(-c3ccccc3)c2)ccc1OCCN(C(C)C)C(C)C`, 5010 nM. Same read-out and setting: in the case of `COc1cc(NC(=O)c2ccc(Oc3ccccc3)cc2)ccc1OCCN(C(C)C)C(C)C` it was 200 nM. As to `CCN(CC)CCOc1ccc(NC(=O)c2ccc(-c3ccccc3)cc2)cc1C(C)O` (stereo not given), the affinity in series [1] corresponds to a Ki of 251 nM. This Ki and that of the molecule before are within 1.5-fold of each other. On the same count and under the same terms, in the case of `COc1cc(NC(=O)c2ccc(Br)cc2)ccc1OCCN(C(C)C)C(C)C` it was above 6310 nM. On to `CCN(CC)CCOc1ccc(NC(=O)c2ccc(-c3ccccc3)cc2)cc1OC`, for which, in series [1], the affinity corresponds to a Ki of 31.6 nM. This molecule also yielded a CL in the series with Liver microsomes of 4 mL/min/g. As for `COc1cc(NC(=O)c2ccc(-c3ccccc3)cc2)ccc1OCCN(C)Cc1ccccc1`, the affinity in series [1], expressed as Ki, was 50.1 nM. In other words, the double-digit nanomolar range. As usually defined, the solubility is the concentration that dissolves in the medium under given conditions. A low value points to little dissolved substance. As a reminder, the pKb is the negative decadic logarithm of the Kb, by convention in mol/L. With `COc1cc(NC(=O)c2ccc(-c3ccccc3)cc2)ccc1OCCN(C(C)C)C(C)C`, the Ki in [1] was 31.6 nM; in series [8], 158 nM. The molecule also came in with a CL in the series with Liver microsomes of 9 mL/min/g. This molecule yielded a solubility in series [7] of 4 µg/mL (≈ 8.96 µM). Also, the Kp in series [3] came out at 2.7. For the same molecule, the clearance in [5] was found to be 67 mL/min/kg. Further, the pKb in series [9] turned out to be 7.5. The molecule `Cc1cc(OCCN(C(C)C)C(C)C)ccc1NC(=O)c1ccc(-c2ccccc2)cc1` gave a Ki in series [1] of 25.1 nM.

As to `COc1cc(NC(=O)c2ccc(-c3cccc(C(F)(F)F)c3)cc2)ccc1OCCN(C(C)C)C(C)C`, in [1], the affinity corresponds to a Ki of 251 nM.

With `COc1cc(N(C)C(=O)c2ccc(C3CCCCC3)cc2)ccc1OCCN(C(C)C)C(C)C`, the affinity in series [1], expressed as Ki, was 100 nM. Same read-out and setting: in the case of `COc1cc(N(C)S(=O)(=O)c2ccc(-c3ccccc3)cc2)ccc1OCCN(C(C)C)C(C)C` it was above 10000 nM; in that of `COc1cc(NC(=O)c2ccccc2)ccc1OCCN(C(C)C)C(C)C`, above 10000 nM; in that of `COc1cc(N(C)C(=O)c2ccc(Cc3ccccc3)cc2)ccc1OCCN(C(C)C)C(C)C`, 79.4 nM. `COc1cc(NC(=O)c2ccc(-c3ccccc3)cc2)ccc1OCCN1CCCC1`: in [1], affinity was put at a Ki of 31.6 nM. Besides, the CL with Liver microsomes was determined as 2 mL/min/g.

For `CCN(CC)CCOc1ccc(N(CC)C(=O)c2ccc(-c3ccccc3)cc2)cc1OC`, the Ki in series [1] is 251 nM. Still for that read-out and setting: in the case of `COc1cc(NC(=O)c2cccc(Oc3ccccc3)c2)ccc1OCCN(C(C)C)C(C)C` it was 79.4 nM; in that of `COc1cc(NC(=O)c2ccc(-c3ccccc3C)cc2)ccc1OCCN(C(C)C)C(C)C`, 39.8 nM. On the same count and under the same terms, in the case of `COc1cc(NC(=O)c2cccc(Cc3ccccc3)c2)ccc1OCCN(C(C)C)C(C)C` it was 158 nM; in that of `COc1cc(NC(=O)c2ccc(C3CCCCC3)cc2)ccc1OCCN(C(C)C)C(C)C`, 25.1 nM.

`COc1cc(N(C)C(=O)c2ccc(-c3ccccc3)cc2)ccc1OCCN1CCCC1` showed a Ki in [1] of 20 nM. In the series with Liver microsomes, the CL was 2 mL/min/g. In series [3], the Kp came to 0.1. In addition, the clearance in series [5] was 57 mL/min/kg. As to `COc1cc(NC(=O)c2ccc(-c3ccccc3)cc2)ccc1OCCN(C)C`, affinity in [1] was put at a Ki of 50.1 nM.

Molecule `CCN(CC)CCOc1ccc(N(C)C(=O)c2ccc(-c3ccccc3)cc2)cc1OC` showed an inhibition constant Ki in [1] of 20 nM. Further, in the series with Liver microsomes, the CL was 5 mL/min/g. The Kp in series [3] was 0.1. The same molecule came in with a clearance in [5] of 51 mL/min/kg.

In turn, `COc1cc(N(C)C(=O)c2cccc(Oc3ccccc3)c2)ccc1OCCN(C(C)C)C(C)C` gave a Ki in series [1] of 398 nM. This lies in the sub-micromolar range. On the same count and under the same terms, in the case of `CCc1cc(NC(=O)c2ccc(-c3ccccc3)cc2)ccc1OCCN(CC)CC` it was 50.1 nM; in that of `CC(C)N(CCOc1ccc(NC(=O)c2ccc(-c3ccccc3)cc2)cc1F)C(C)C`, 398 nM. Still for that read-out and setting: in the case of `CCN(CC)CCOc1ccc(NC(=O)c2ccc(-c3ccccc3)cc2)cc1C(C)=O` it was 31.6 nM; in that of `CC(C)N(CCOc1ccc(NC(=O)c2ccc(-c3ccccc3)cc2)cc1)C(C)C`, 63.1 nM. For the molecule `COc1cc(N(C)C(=O)c2ccc(-c3ccccc3)cc2)ccc1OCCN(C(C)C)C(C)C`, the solubility in series [10] and in series [11] was above 500 µg/mL throughout. The molecule also gave an inhibition constant (Ki) in series [1] of 15.8 nM. Also, the CL with Liver microsomes worked out at 19 mL/min/g.
